OX1R antag-1 – antagonists of human orexin 1 receptor (OX1R); Orexin/Hypocretin receptor type 1 (Homo sapiens), O43613; OX1R-expressing cells, FRET antagonist read-out; inhibition, % at 6.6 µM; actives 1.8% (n = 330,000); in the data active means inhibition mostly above about 38%, no sharp cut-off; inactive means mostly below about 40%;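 further: 0% = agonist challenge alone and 100% = reference antagonist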
CHO parental Ca – ATP-evoked calcium signal inhibitors, parental CHO, primary screen, counter-screen for OX1R antagonist project, cell-based, fluorescence, Fluo-8 calcium dye. parental CHO-K1, ATP-induced calcium, Fluo-8 fluorescence. inhibition, % at 5.6 µM. actives 0.63% (n = 330,000). AID 463079, 2010;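 active means inhibition above that plate's mean sample inhibition plus 3 SD, cut at about 26% in these data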;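 further: 0% = ATP-challenged DMSO wells and 100% = DMSO wells without ATP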
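Test system: untransfected parental CHO cell line. Compound: one dose, 5.6 µM nominal. Detection: intracellular calcium via Fluo-8 no-wash fluorescent dye. Measure: % inhibition. Benchmarks: ATP-challenged DMSO wells low, unchallenged DMSO wells high.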
OX1R antag-2 – OX1R (HCRTR1) antagonists, primary screen, fluorescence, CHO/OX1R cells, Fluo-8 calcium, orexin A | Fluo-8 calcium fluorescence | inhibition, % at 5 µM | actives 0.43% (n = 330,000) | Orexin/Hypocretin receptor type 1 (Homo sapiens), O43613;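 active means inhibition above its plate's threshold, mean inhibition of all tested compounds on the plate plus 3 SD, cut at about 37% in these data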;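 further: 0% = orexin A challenge wells and 100% = SB-334867-A antagonist wells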
GalR3 antagonist – GalR3 antagonists in HEK293 cells, primary screen, cell-based, fluorescence readout; Galanin receptor type 3 (Homo sapiens), O60755; HEK293 GalR3-CNG cAMP membrane potential fluorescence; galR3 body fused to GalR1 C-terminus; inhibition, % at 3 µM; actives 0.44% (n = 360,000); AID 651719, 2012;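 active means inhibition above the screen-wide average plus 3 SD, cut at about 13% in these data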;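 further: forskolin and galanin both at EC90 stimulate the cells; cAMP rise reported by CNG channel membrane potential dye signal; 0% = forskolin plus galanin with DMSO and 100% = forskolin alone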
Target sequence (O60755 1-299 limits assumed): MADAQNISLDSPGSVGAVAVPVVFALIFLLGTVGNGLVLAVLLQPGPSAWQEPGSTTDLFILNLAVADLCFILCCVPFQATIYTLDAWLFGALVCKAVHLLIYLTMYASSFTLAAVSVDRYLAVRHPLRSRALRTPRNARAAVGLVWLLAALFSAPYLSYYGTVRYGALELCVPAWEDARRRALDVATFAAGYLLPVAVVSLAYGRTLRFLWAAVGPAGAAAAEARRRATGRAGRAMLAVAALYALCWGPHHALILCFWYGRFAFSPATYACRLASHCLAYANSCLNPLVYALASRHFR
GPR7 antag – GPR7 receptor antagonists, primary screen, cell-based, fluorescence, single concentration; Neuropeptides B/W receptor type 1 (Homo sapiens), P48145; GPR7-expressing cells, fluorescence antagonist assay; inhibition, % at 4.4 µM; actives 1.1% (n = 290,000); in the data active means inhibition above about 16%, passing the limit was not always enough;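 further: cells stimulated with the agonist NPW; 0% = agonist with vehicle and 100% = vehicle without agonist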
Target sequence (P48145 whole entry, looked up): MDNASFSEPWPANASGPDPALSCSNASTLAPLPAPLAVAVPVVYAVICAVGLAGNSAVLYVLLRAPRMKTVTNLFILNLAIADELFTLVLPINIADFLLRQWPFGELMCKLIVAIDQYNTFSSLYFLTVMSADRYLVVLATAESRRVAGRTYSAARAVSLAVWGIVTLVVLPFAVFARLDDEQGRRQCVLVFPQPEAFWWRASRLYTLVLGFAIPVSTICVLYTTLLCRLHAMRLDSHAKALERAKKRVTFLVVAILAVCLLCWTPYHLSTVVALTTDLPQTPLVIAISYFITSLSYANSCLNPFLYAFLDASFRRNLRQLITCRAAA
* hit, by the source's call; x = not tested or not shown. A selection: hits, their analogues and other compounds. The true share with any hit is near 3.1%.

SMILES	OX1R antag-1	CHO parental Ca	OX1R antag-2	GalR3 antagonist	GPR7 antag
Cn1c(SCC2CCCO2)nnc1-c1cccc([N+](=O)[O-])c1 (centres undefined)	49.8*	-0.6	-16.2	-6.6	-5.5
COc1ccc(Cl)cc1NC(=O)CSc1nc(C)cc(C)n1	11.9	-11.4	-26.7	-2.3	-2.0
O=C(COC(=O)c1ccc(F)c([N+](=O)[O-])c1)NC(=O)NCc1ccccc1	33.0*	-3.4	-1.3	-8.7	x
O=C(O)c1cc(-c2ccccc2Cl)n(-c2cccc(Cl)c2)n1	37.3*	-7.9	13.1	-6.4	0.3
Cc1ccc(-c2csc(NCCn3c(-c4ccncc4)nc4cc(C(F)(F)F)ccc43)n2)cc1	4.0	-17.5	-13.7	-3.7	x
Cc1cc2nc(-c3ccccc3)c(Cc3cccc(Cl)c3)n2c(C)c1Br	x	x	x	-7.1	x
CCn1c(CSc2ncccn2)nnc1SCC(=O)N1CCc2ccccc21	-1.4	-21.5	-25.1	0.6	-5.2
Cc1cccc(C(=O)Nc2oc(-c3ccccc3)cc2C#N)c1	44.8	-8.2	-6.9	2.4	2.5
CN(c1ccccc1)S(=O)(=O)c1cccc(NC(=O)c2ccc(Cl)c([N+](=O)[O-])c2)c1	43.6*	64.3*	62.0*	-3.6	x
Cc1cc2nc(N=C(N)N)nc(C)c2cc1C	x	x	x	-2.3	19.0*
CC1CC(C)CN(C(=O)/C=C/c2ccc([N+](=O)[O-])s2)C1 (centres undefined)	x	x	x	-4.0	-10.2
O=C(CN1CCCC1)Nc1ccc2c(c1)CCC2	-1.5	-8.5	-3.6	0.7	-12.4
CC(C)N(C)c1ncnc2c1ncn2[C@H]1CN(Cc2ccc(F)cc2)C[C@@H](CO)O1	x	x	x	-1.6	x
CN1OC[C@@H]2CN(Cc3ccccc3)[C@H](c3ccc(-n4ccnc4)cc3)C[C@@H]21	x	x	x	1.3	x
Cc1c(Br)c(O)c(Br)c(O)c1/C=N/n1c(-c2ccccc2)n[nH]c1=S	43.8*	-9.1	-14.1	x	-16.8
Cc1cccc(OCC(=O)Nc2ccc3oc(=O)ccc3c2)c1C	14.9	50.0*	2.4	-11.4	5.1
Cc1ccccc1C(=O)Oc1cccc(Nc2ncnc3ccccc23)c1	80.8*	60.6*	54.6*	-5.5	11.8
CN(C)c1ccc2nc3ccc(=[N+](C)C)cc-3sc2c1	58.9*	-10.4	8.7	-2.7	-3.6
Cc1cn2c(N)c(/C=C3\C=Nc4ccccc43)c(=O)nc2s1	45.0*	-8.5	-11.2	-1.7	9.0
COc1ccc(CCn2c(=N)c(C(=O)NCCN3CCOCC3)cc3c(=O)n4cccc(C)c4nc32)cc1OC	41.8	7.3	-3.9	-2.2	-16.0
Cc1ccnn1CC(=O)N/N=C/c1cccs1	8.7	-12.5	-11.5	-7.8	-3.4
O=[N+]([O-])c1cnc(Sc2ccncn2)c([N+](=O)[O-])c1	x	x	x	-7.2	x
CC(O)(c1ccc(F)c(F)c1)c1nc(-c2ccc(S(C)(=O)=O)cc2)cs1 (centres undefined)	x	x	x	-3.9	x
NS(=O)(=O)c1ccc(NN=C2CCCCC2)c([N+](=O)[O-])c1	72.8*	17.4	6.8	-5.3	-7.0
CCc1cc2c(nc1CC)CCCN2S(=O)(=O)c1ccc(C)cc1	x	x	x	-3.5	x
SMILES	OX1R antag-1	CHO parental Ca	OX1R antag-2	GalR3 antagonist	GPR7 antag
O=C(C1CCN(S(=O)(=O)c2cccc3nsnc23)CC1)N1CCCCC1	43.9*	-1.6	-14.3	-7.1	-7.0
COc1ccc(OCC(O)CNC(C)c2ccccc2)cc1 (centres undefined)	3.9	-23.4	-18.0	-4.0	5.7
C[C@@H]1COc2cccc(N3CCCC3)c2S(=O)(=O)N1	x	x	x	-6.2	x
CCN(CC(=O)Nc1c(F)cccc1F)C(=O)C(C)SCc1nc2sc(C)c(C)c2c(=O)[nH]1 (centres undefined)	67.3*	-13.7	-14.7	-3.2	-17.4
COc1cc(/C=N/NC(=O)c2cc3ccccc3[nH]2)ccc1O	46.2*	-7.3	16.4	-4.5	9.6
C=CC[n+]1ccc(/C=C2\C=Cc3cc(C)ccc3N2CC)c2ccccc21	x	x	x	x	26.0*
COc1cc(=O)oc(C=O)c1C	x	x	x	-6.4	x
CCN(CC)c1ccc(S(=O)(=O)N2CCOCC2)cc1NC(=O)CNCc1cccc(Cl)c1	x	x	x	-5.5	x
c1ccc(CN(Cc2cccs2)C(c2cccs2)c2nnnn2C2CCCC2)cc1 (centres undefined)	8.7	34.3*	-26.0	-7.1	-14.3
COc1ccccc1Nc1ncccc1[N+](=O)[O-]	19.1	-2.9	4.6	-3.4	-25.0
CSCCC(NC(=O)c1ccc([N+](=O)[O-])cc1Cl)C(=O)OCC(=O)N1CCN(C(C)=O)CC1 (centres undefined)	54.9*	0.5	-2.5	4.2	x
Oc1c(C=Nc2cccc3cccnc23)sc2ccccc12	43.5	49.0*	99.0*	-3.0	-8.9
O[C@@H]1CN(Cc2cccs2)[C@@H](c2ccccc2)C[C@H]1n1cc(-c2ccc(F)cc2)nn1	x	x	x	-3.3	x
CCOC(=O)c1cc(-c2ccc(OC)cc2)nc2c1c(C)nn2CCC#N	10.1	-31.1	-16.9	-6.4	19.1*
CC(C)CN1C(=O)CSCC1(C)C(=O)NC(C)C (centres undefined)	x	x	x	0.2	x
COc1cc2c(cc1OC)CN(c1ccc3ccccc3n1)CC2	73.5*	-15.2	-10.3	-9.7	29.2
CC(C)(C)n1cnc2cc(NS(=O)(=O)c3ccc(Br)cc3)ccc21	59.4	58.0*	59.5*	-6.4	0.3
COc1ccccc1/C=C/CN1CCCC(CO)(Cc2cccc(Cl)c2)C1 (centres undefined)	69.2*	33.6*	61.0*	-4.1	-4.1
O=C(CN1CCN(Cc2ccccc2)CC1)N=Nc1c(O)[nH]c2ccccc12	38.5	-13.6	-18.7	-1.3	-6.5
O=c1oc2ccccc2c(O)c1CN1CCCCC1	68.0*	1.0	6.6	-2.7	11.7
C=CCNc1ccc2c(c1)OC[C@H](Cc1ccccc1)NS2(=O)=O	x	x	x	-3.4	x
Cc1ccc(CCNC(=O)Cn2ccc3cc(S(=O)(=O)N4CCCC4)ccc32)cc1	56.0*	-18.7	21.7	1.0	3.6

Screening results from PubChem.
